Assay results published in ChEMBL document CHEMBL1138238, “Synthesis and evaluation of 3-aryloxymethyl-1,2-dimethylindole-4,7-diones as mechanism-based inhibitors of NAD(P)H:quinone oxidoreductase 1 (NQO1) activity” (J Med Chem, 2007).

Key:
[1] = tested on: MIA PaCa-2; test: Cytotoxicity against human MIA PaCa2 cells after 72 hrs by MTT assay; assay type: functional, cell-based; settings: MIA PaCa-2, 72 h
[2] = tested on: MIA PaCa-2; test: Cytotoxicity against human MIA PaCa2 cells after 4 hrs by MTT assay; assay type: functional, cell-based; settings: MIA PaCa-2, 4 h
[3] = target: NAD(P)H dehydrogenase [quinone] 1 (Homo sapiens) (UniProt P15559); test: Inhibition of human recombinant NQO1 expressed in MIA PaCa2 cells at 10 to 100 nM after 1 hrs; assay type: cell-based; settings: MIA PaCa-2
Summary of the method: (§1)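 MIA PaCa-2 cells (1×10^6, plated the day before) exposed to indolequinone (1 nM–10 μM) in complete medium for 1 h. Cells then washed in PBS, scraped into 50 mM K phosphate pH 7.4 with 250 mM sucrose and 5 μM FAD, and sonicated on ice. NQO1 activity in sonicates measured as 0.2 mM NADH-dependent reduction of 40 μM DCPIP, read at 600 nm for 1 min at 32 °C.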

[4] = target: NAD(P)H dehydrogenase [quinone] 1 (Homo sapiens) (UniProt P15559); test: Inhibition of human recombinant NQO1 expressed in MIA PaCa2 cells at 5000 to 10000 nM after 1 hrs; assay type: cell-based; settings: MIA PaCa-2; summary of the method: as §1
[5] = target: NAD(P)H dehydrogenase [quinone] 1 (Homo sapiens) (UniProt P15559); test: Inhibition of human recombinant NQO1 expressed in MIA PaCa2 cells at <10 nM after 1 hrs; assay type: cell-based; settings: MIA PaCa-2; summary of the method: as §1

Sequence of NAD(P)H dehydrogenase [quinone] 1 (Homo sapiens) (P15559 whole entry): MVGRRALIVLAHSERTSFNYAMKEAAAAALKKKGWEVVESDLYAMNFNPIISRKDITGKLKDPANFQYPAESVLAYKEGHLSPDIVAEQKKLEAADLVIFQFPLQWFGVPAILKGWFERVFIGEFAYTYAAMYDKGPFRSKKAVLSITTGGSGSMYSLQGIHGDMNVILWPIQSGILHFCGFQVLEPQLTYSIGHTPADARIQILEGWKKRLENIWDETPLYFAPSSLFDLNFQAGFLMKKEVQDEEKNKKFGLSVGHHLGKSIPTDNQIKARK

| inhibition [3] [%] | inhibition [4] [%] | inhibition [5] [%] | Structure (SMILES) | IC50 [1] [µM] | IC50 [2] [µM] |
| --- | --- | --- | --- | --- | --- |
| > 90 | – | – | COC1=CC(=O)c2c(COc3ccc([N+](=O)[O-])cc3)c(C)n(C)c2C1=O | 0.355 | 0.638 |
| > 90 | – | – | COC1=CC(=O)c2c(COc3cccc([N+](=O)[O-])c3)c(C)n(C)c2C1=O | 0.257 | 0.351 |
| – | – | – | COC1=CC(=O)c2c(c(COc3c(F)cc(F)cc3F)c(C)n2C)C1=O | 0.086 | 0.427 |
| > 90 | – | – | COC1=CC(=O)c2c(COc3ccc(F)cc3F)c(C)n(C)c2C1=O | 0.075 | 0.255 |
| – | – | – | O=[N+]([O-])c1ccc(O)c([N+](=O)[O-])c1 [2,4-DINITROPHENOL] | 22.1 | 15.9 |
| > 90 | – | – | COC1=CC(=O)c2c(COc3ccccn3)c(C)n(C)c2C1=O | 2.39 | 9.58 |
| > 90 | – | – | COC1=CC(=O)c2c(COc3ccc([N+](=O)[O-])cc3F)c(C)n(C)c2C1=O | 0.417 | 0.529 |
| – | – | – | Oc1ccncc1 | 17.8 | 43.2 |
| – | – | – | COC1=CC(=O)c2c(c(COc3ccccc3)c(C)n2C)C1=O | 0.962 | 1.39 |
| > 90 | – | – | COC1=CC(=O)c2c(c(COc3cccc([N+](=O)[O-])c3)c(C)n2C)C1=O | 0.258 | 0.352 |
| – | – | – | O=[N+]([O-])c1ccc(O)c(F)c1 | 19.2 | 14.3 |
| – | – | – | Oc1ccc(C(F)(F)F)cc1 | 32.9 | 13.1 |
| > 90 | – | – | COC1=CC(=O)c2c(c(COc3cccnc3)c(C)n2C)C1=O | 0.562 | 0.904 |
| > 90 | – | – | COC1=CC(=O)c2c(c(COc3ccc([N+](=O)[O-])cc3)c(C)n2C)C1=O | 0.508 | 0.629 |
| – | – | – | Oc1ccc(F)cc1 | 13.2 | 12.4 |
| – | – | – | COC1=CC(=O)c2c(c(COc3ccncc3)c(C)n2C)C1=O | 2.17 | 2.01 |
| – | – | – | N#Cc1ccc(O)cc1 [4-CYANOPHENOL] | 73.3 | 56.8 |
| – | > 90 | – | COC1=CC(=O)c2c(COc3ccc(F)cc3)c(C)n(C)c2C1=O | 0.493 | 0.905 |
| > 90 | – | – | COC1=CC(=O)c2c(COc3ccccc3[N+](=O)[O-])c(C)n(C)c2C1=O | 0.178 | 0.363 |
| – | – | > 90 | COC1=CC(=O)c2c(c(COc3ccccn3)c(C)n2C)C1=O | – | – |

| inhibition [3] [%] | inhibition [4] [%] | inhibition [5] [%] | Structure (SMILES) | IC50 [1] [µM] | IC50 [2] [µM] |
| --- | --- | --- | --- | --- | --- |
| – | – | – | COC1=CC(=O)c2c(COc3cccnc3)c(C)n(C)c2C1=O | 1.82 | 2.48 |
| – | – | – | COC1=CC(=O)c2c(COc3ccc(C#N)cc3)c(C)n(C)c2C1=O | 0.192 | 0.463 |
| – | > 90 | – | COC1=CC(=O)c2c(COc3ccc(C(F)(F)F)cc3)c(C)n(C)c2C1=O | 0.311 | 0.496 |
| – | – | – | COC1=CC(=O)c2c(COc3ccc(N)cc3)c(C)n(C)c2C1=O | 0.16 | 0.504 |
| > 90 | – | – | COC1=CC(=O)c2c(COc3c(F)cc(F)cc3F)c(C)n(C)c2C1=O | 0.212 | 0.452 |
| – | – | – | Oc1c(F)cc(F)cc1F | 38.1 | 36.4 |
| – | – | – | COC1=CC(=O)c2c(c(COc3ccccc3[N+](=O)[O-])c(C)n2C)C1=O | 0.104 | 0.345 |
| – | – | – | Nc1ccc(O)cc1 [4-AMINOPHENOL] | 42.2 | 42 |
| – | – | – | COC1=CC(=O)c2c(c(COc3ccc([N+](=O)[O-])cc3F)c(C)n2C)C1=O | 3.56 | 4.65 |
| – | – | – | O=[N+]([O-])c1cccc(O)c1 [3-NITRO-PHENOL] | 13.9 | 7.13 |
| – | – | – | Oc1ccc(F)cc1F | 20.8 | 14.8 |
| – | – | – | COC1=CC(=O)c2c(COc3ccccc3)c(C)n(C)c2C1=O | 0.409 | 4.56 |
| – | – | – | Oc1cccnc1 | 73.1 | 56.5 |
| – | – | – | Oc1ccccc1 [PHENOL] | 16 | 16.5 |
| – | – | – | O=[N+]([O-])c1ccccc1O [NITROPHENOLATE] | 16.4 | 6.08 |
| – | – | – | Oc1ccccn1 | 68.8 | 68.1 |
| – | – | – | COC1=CC(=O)c2c(c(C(C)Oc3ccc([N+](=O)[O-])cc3)c(C)n2C)C1=O (stereo not given) | 1.7 | 1.83 |
| – | – | – | O=[N+]([O-])c1ccc(O)cc1 [P-NITROPHENOL] | 13 | 11 |
| > 90 | – | – | COC1=CC(=O)c2c(COc3ccncc3)c(C)n(C)c2C1=O | 3.27 | 2.56 |
